Here are results for 1 compound from ChEMBL document CHEMBL5325511, “Discovery of N-(4-(Aminomethyl)phenyl)-5-methylpyrimidin-2-amine Derivatives as Potent and Selective JAK2 Inhibitors” (ACS Med Chem Lett, 2023).

pIC50: −log10 of the molar value. Calls of active or inactive are those of the source. No cut-off for these calls is given here.

The test system of data set [1] is BaF3. Nature of the data set: Inhibition of JAK2/STAT signaling pathway in mouse BaF3 cells harbouring JAK2 V617F mutant assessed as reduction in JAK2 phosphorylation by Western blot analysis. In kind it is cell-based. The conditions noted are these: dose 10-1000 nM. The gist of the method: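 Ba/F3 JAK2V617F cells treated with compound at increasing concentrations. Phosphorylation levels of JAK2, STAT3, STAT5 and AKT assessed by Western blot.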

For data set [2], the target named is Tyrosine-protein kinase Lyn (Homo sapiens) (UniProt P07948). The data set can be described thus: Inhibition of LYN (unknown origin). Put shortly: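 Kinase panel profiling (KinaseProfile, run by an outside contractor). The inhibitor was tested at 1 μM in duplicate against DMSO control. The value is % control, the percentage of kinase activity remaining.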
Chain of Tyrosine-protein kinase Lyn (Homo sapiens) (P07948 2-512 limits assumed): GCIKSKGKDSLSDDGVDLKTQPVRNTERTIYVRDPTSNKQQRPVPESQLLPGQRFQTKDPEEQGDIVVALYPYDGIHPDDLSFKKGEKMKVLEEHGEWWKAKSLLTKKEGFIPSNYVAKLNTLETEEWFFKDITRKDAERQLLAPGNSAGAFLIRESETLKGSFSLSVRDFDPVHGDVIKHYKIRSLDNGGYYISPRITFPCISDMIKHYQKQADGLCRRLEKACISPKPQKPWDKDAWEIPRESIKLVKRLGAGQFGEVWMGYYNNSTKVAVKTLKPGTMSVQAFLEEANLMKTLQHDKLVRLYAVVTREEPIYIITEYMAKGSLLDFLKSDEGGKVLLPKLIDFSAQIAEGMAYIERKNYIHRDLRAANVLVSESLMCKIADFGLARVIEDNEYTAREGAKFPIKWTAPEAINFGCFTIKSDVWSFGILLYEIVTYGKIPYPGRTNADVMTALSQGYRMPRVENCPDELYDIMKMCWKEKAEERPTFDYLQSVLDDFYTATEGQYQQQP
A short description of data set [3]: Clearance in Sprague-Dawley rat at 5 mg/kg, po measured upto 24 hrs by LC-MS/MS analysis. It is filed as ADME, organism-based. The conditions noted are these: in vivo. Put shortly:
(§1)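 Sprague–Dawley rats, n = 5, dosed at 5 mg/kg as a solution in 2% ethanol and 1% Tween 80, pH 5.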

Data set [4] deals with T1, Receptor-type tyrosine-protein kinase FLT3 (Homo sapiens, UniProt P36888).
T1 sequence (P36888 whole entry): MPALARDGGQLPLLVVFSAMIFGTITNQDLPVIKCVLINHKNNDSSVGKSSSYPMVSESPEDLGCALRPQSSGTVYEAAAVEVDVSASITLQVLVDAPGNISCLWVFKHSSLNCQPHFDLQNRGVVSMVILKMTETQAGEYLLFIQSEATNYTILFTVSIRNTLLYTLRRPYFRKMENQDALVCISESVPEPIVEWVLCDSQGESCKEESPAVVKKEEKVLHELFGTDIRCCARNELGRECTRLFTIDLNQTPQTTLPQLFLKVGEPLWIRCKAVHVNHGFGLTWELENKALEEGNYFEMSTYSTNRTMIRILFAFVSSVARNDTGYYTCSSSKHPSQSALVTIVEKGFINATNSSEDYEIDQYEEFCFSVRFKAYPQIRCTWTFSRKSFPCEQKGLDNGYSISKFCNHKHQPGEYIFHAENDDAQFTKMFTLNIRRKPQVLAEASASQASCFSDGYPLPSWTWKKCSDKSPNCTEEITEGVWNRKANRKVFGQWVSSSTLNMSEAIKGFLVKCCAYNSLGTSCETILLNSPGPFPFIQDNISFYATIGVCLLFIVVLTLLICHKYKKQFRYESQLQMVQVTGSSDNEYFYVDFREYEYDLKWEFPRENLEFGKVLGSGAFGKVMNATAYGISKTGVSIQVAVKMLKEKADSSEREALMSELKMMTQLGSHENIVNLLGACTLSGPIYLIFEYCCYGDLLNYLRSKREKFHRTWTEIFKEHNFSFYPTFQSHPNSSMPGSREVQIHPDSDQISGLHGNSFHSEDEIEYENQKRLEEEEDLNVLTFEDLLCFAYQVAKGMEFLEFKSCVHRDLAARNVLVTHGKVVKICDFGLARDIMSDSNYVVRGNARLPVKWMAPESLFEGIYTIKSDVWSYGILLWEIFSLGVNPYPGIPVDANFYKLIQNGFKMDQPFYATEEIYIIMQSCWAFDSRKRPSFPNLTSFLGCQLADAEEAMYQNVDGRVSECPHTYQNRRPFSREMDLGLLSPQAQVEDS
Nature of the data set: Inhibition of FLT3 in human MOLM-13 cells. It is filed as cell-based. Put shortly: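 Cell proliferation assay. IC50 is the concentration that inhibits proliferation by 50%, taken from dose–response curves. Mean ± SEM of at least three independent experiments.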

Data set [5] can be described thus: Cmax in Sprague-Dawley rat at 5 mg/kg, po measured upto 24 hrs by LC-MS/MS analysis. In kind it is ADME, organism-based. Details: dose 5 mg/kg, time < 24 hrs, route po. The conditions noted are these: in vivo, 24 h. The gist of the method:
as §1

Data set [6] is described as follows: Oral bioavailability in Sprague-Dawley rat at 5 mg/kg measured upto 24 hrs by LC-MS/MS analysis. It is filed as ADME, organism-based. The following applies: in vivo. The gist of the method:
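Sprague–Dawley rats, n = 5 per group, dosed at 5 mg/kg as a solution in 2% ethanol and 1% Tween 80, pH 5.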

What is called pIC50 is the negative decadic logarithm of the IC50, by convention in mol/L. A word on the Cmax: it is the peak of the concentration-time curve. By bioavailability is commonly meant the share of a dose that reaches the circulation, judged against a reference dose that is usually intravenous. Take `C=CS(=O)(=O)NCc1ccc(Nc2ncc(C)c(-c3cnn(C(C)C)c3)n2)cc1`: the inhibition entry in data set [1] is “Dose-Dependent Effect”. In addition, the inhibition result in data set [2] is “Active”. In addition, the CL in data set [3] turned out to be 295 mL/min/kg. The negative logarithm of the IC50 (pIC50) in data set [4] is 6.23. In data set [5], this compound showed a peak concentration (Cmax) of 121.4 ng/mL. This compound yielded a bioavailability in data set [6] of 41.1%.
